PMC12219203 (Nature Communications, 2025)

Tests used:
[1] = test system: IRF signaling in RAW-Dual Tlr4-/- cells; test: RAW-Dual Tlr4-/- IRF reporter; assay type: cell-based, mouse; settings: 24 h
Procedure, shortened: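 RAW-Dual Tlr4-/- cells were seeded at 100,000 cells/well without selection antibiotics, 24 h before a 24 h exposure to test compounds. IRF-driven secreted luciferase was measured by mixing 20 µL supernatant with 50 µL Quanti-Luc 4 and reading luminescence immediately.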

[2] = GM abundance in mouse gut after intraperitoneal injection; assay type: in vivo; settings: mice, i.p. injection of GM; LC-MS
[3] = test system: murine bone marrow-derived dendritic cells (cDC2); test: CD80/86 surface expression in cDC2s of BMDCs; assay type: cell-based, mouse; settings: 50, 100, 200 μM, 18 h
Procedure, shortened: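 Bone marrow from femur and tibia of C57BL/6J female mice was red-cell-lysed and plated at 2,000,000 cells/mL in medium with FLT3 ligand-containing supernatant, with feeding on days 3 and 6. DCs were reseeded at 2,000,000 cells/well and stimulated 18 h. Cells were Fc-blocked, stained with anti-CD80, anti-CD86 and live/dead dye, and analysed by flow cytometry as MFI in gated cDC2s.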

[4] = test system: NF-κB signaling in RAW-Dual WT cells; test: RAW-Dual WT NF-κB reporter; assay type: cell-based, mouse; settings: 24 h
Procedure, shortened: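 RAW-Dual cells (WT or Tlr4-/-) were seeded at 100,000 cells/well in complete DMEM without selection antibiotics, 24 h before treatment. Test compounds were added for 24 h (n = 3). NF-κB-driven SEAP was read by mixing supernatant 1:4 with Quanti-Blue, incubating 6 h at 37 °C and measuring absorbance at 620 nm, blanked against water-treated wells.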

mTLR4 = mTLR4 (Mus musculus, UniProt Q9JHF9+Q9QUK6); test: HEK-Blue mTLR4 SEAP reporter assay; assay type: cell-based; settings: 24 h
NOD2 = test: HEK-Blue NOD2 SEAP reporter assay; assay type: cell-based, human; settings: MDP, M-AE 200 nM; GM, M 20 μM; 18 h
Procedure, shortened: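 HEK-Blue hNod1 or hNod2 cells were seeded at 50,000 cells/well in DMEM/10% FBS without selection antibiotics and stimulated at once for 18 h (n = 3). Supernatant was mixed 1:4 with Quanti-Blue and incubated 6 h at 37 °C, and absorbance was read at 620 nm. Values were blanked against water-treated wells, and the respective parental Null cell readouts were subtracted.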

mTLR4/mMD2 (K263A / wt) = mTLR4/mMD2 (K263A / wt) (Mus musculus, UniProt Q9JHF9+Q9QUK6, K263A); test: NF-κB SEAP in HEK-Blue Null1, mTLR4 K263A / mMD2 wt; assay type: cell-based; settings: GM 0.4, 0.2 mM, 24 h
Procedure, shortened: (§1)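 Point mutants of mTLR4 or mMD2 were made by site-directed mutagenesis. HEK-Blue Null1 cells were co-transfected by lipofection for 16 h with 500 ng total of mTLR4 and Myc-tagged mMD2 plasmids (1:1); mock wells received lipofection reagent only. After a medium change the next day, cells were treated for 24 h. NF-κB SEAP was measured and normalised to water-treated samples; data are mean ± s.e.m., n = 3.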

WT mice sera = test: Multiplex immunoassay of serum cytokines and chemokines in mice; assay type: in vivo, mouse; settings: GM 10 mg/kg i.p. daily, no DSS
Procedure, shortened: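 Mice received daily intraperitoneal injections, with PBS (5 mL/kg) as vehicle. Serum was analysed with a bead-based inflammatory cytokine/chemokine panel according to the kit protocol, read on a flow cytometer with a high-throughput sampler.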

WT BMDMs [5] = test: RNAseq of WT BMDMs; assay type: cell-based, mouse; settings: GM 8 mM, 24 h, n = 3
Procedure, shortened: (§2)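 BMDMs were differentiated 6 days from mouse bone marrow with GM-CSF or L929 supernatant at 800,000 cells/well, switched to serum-free IMDM and stimulated 24 h; MDP 0.4 mM was run alongside. Total RNA was extracted for RNAseq. Differentially expressed genes were called at p < 0.01 and logFC > 1 and plotted as mean heatmaps; n = 3.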

mTLR4/mMD2 (Q339A / wt) = mTLR4/mMD2 (Q339A / wt) (Mus musculus, UniProt Q9JHF9+Q9QUK6, Q339A); test: NF-κB SEAP in HEK-Blue Null1, mTLR4 Q339A / mMD2 wt; assay type: cell-based; settings: GM 0.4, 0.2 mM, 24 h
Procedure, shortened: as §1

mTLR4/mMD2 (wt / F126A) = mTLR4/mMD2 (wt / F126A) (Mus musculus, UniProt Q9JHF9+Q9QUK6, F126A); test: NF-κB SEAP in HEK-Blue Null1, mTLR4 wt / mMD2 F126A; assay type: cell-based; settings: GM 0.4, 0.2 mM; LPS 100 ng/mL; 24 h
Procedure, shortened: as §1

[6] = test system: IRF signaling in RAW-Dual WT cells; test: RAW-Dual WT IRF reporter; assay type: cell-based, mouse; settings: 24 h
Tlr4-/- BMDMs = test: RNAseq of Tlr4-/- BMDMs; assay type: cell-based, mouse; settings: GM 8 mM, 24 h, n = 3
Procedure, shortened: as §2

mTLR2 = mTLR2 (Mus musculus, UniProt Q9QUN7); test: HEK-Blue mTLR2 SEAP reporter assay; assay type: cell-based; settings: GM 2, 1, 0.5 mM, 24 h, n = 6
Procedure, shortened: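 HEK-Blue mTLR2 cells were seeded at 50,000 cells/well in complete DMEM. After 6 h the medium was changed to serum-free DMEM and test compound was added for 24 h. Secreted SEAP was read by mixing supernatant 1:4 with Quanti-Blue, incubating 6 h at 37 °C and measuring absorbance at 620 nm. Values were blanked against water-treated wells.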

WT BMDMs [7] = test: Cytokine secretion by WT BMDMs; assay type: cell-based, mouse; settings: GM 4 mM, PB-resin, 24 h
Procedure, shortened: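 Bone-marrow macrophages were derived from female C57BL/6J mice (GM-CSF or L929 supernatant, 6 days) and moved to serum-free IMDM. They were given 4 mM test compound or 100 ng/mL LPS for 24 h, each either untreated or first neutralised with polymyxin B resin. Supernatants were cleared at 16,000 × g and TNF-α was measured by sandwich ELISA, with samples prediluted in 1% BSA/PBS when needed.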

Tlr4-/- C57BL/6 J mice = test: DSS-induced colitis model in Tlr4-/- mice; assay type: in vivo, mouse; settings: GM 10 mg/kg i.p. daily, 3% DSS
Procedure, shortened: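 Male SPF C57BL/6J mice aged 7–8 weeks, WT or Tlr4-/- (bred in house), were age-, weight- and sex-matched. They drank 3% (w/v) DSS water for 7 days and were then euthanised. Test compound (10 mg/kg) or PBS (5 mL/kg) was given i.p. daily from 2 days before DSS until the end. Body weight was recorded daily.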

mTLR4, sequence (Q9QUK6 26-835): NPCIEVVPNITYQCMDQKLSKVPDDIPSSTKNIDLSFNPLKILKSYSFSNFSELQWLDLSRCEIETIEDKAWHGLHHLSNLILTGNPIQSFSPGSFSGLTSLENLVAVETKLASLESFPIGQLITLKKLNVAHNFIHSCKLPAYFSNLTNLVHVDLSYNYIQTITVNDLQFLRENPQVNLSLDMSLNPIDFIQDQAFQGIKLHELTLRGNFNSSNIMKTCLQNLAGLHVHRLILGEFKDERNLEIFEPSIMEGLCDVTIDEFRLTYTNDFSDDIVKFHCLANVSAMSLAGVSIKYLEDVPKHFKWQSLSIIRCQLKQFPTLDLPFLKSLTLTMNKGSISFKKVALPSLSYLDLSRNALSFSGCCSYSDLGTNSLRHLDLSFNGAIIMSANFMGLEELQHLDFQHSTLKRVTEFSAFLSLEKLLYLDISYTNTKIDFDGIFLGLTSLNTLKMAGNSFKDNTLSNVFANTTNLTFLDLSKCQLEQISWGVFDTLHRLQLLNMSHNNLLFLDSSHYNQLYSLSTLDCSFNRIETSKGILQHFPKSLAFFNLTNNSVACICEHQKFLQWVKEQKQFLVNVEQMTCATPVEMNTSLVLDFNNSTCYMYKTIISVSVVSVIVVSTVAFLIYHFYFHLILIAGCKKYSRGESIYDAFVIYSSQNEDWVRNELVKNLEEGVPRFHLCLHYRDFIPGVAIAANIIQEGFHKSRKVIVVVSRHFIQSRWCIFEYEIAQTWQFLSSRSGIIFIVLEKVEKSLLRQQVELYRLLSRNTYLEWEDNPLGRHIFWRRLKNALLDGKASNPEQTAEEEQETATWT
mTLR4, sequence (Q9JHF9 19-160): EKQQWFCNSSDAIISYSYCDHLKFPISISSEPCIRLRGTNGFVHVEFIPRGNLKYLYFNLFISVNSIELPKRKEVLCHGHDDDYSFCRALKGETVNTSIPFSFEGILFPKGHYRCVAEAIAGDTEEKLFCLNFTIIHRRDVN
mTLR2, sequence (Q9QUN7 25-784): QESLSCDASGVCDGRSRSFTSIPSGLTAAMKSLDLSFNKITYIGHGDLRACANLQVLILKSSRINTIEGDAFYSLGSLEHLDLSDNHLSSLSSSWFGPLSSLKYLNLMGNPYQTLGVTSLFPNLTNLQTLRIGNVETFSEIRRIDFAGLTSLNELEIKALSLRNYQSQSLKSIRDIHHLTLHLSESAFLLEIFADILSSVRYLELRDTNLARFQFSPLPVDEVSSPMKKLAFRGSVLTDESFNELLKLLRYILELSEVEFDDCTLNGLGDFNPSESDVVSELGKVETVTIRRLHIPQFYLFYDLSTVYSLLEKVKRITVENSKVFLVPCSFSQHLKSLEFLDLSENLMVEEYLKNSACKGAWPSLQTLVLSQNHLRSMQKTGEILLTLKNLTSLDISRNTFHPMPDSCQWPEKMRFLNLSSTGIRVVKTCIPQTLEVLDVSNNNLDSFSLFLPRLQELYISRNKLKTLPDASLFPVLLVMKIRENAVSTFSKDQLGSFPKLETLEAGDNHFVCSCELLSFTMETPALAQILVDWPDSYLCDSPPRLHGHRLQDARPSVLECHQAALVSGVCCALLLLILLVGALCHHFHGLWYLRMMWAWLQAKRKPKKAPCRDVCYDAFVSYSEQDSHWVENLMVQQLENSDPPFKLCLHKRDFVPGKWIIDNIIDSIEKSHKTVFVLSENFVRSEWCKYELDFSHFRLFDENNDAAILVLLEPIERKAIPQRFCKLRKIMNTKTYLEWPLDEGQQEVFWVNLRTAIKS
mTLR4/mMD2 (K263A / wt), sequence (Q9QUK6 26-835 K263A): as the sequence (Q9QUK6 26-835) above, with K238A counted along it
mTLR4/mMD2 (K263A / wt), sequence (Q9JHF9 19-160): as the sequence (Q9JHF9 19-160) above
mTLR4/mMD2 (wt / F126A), sequence (Q9QUK6 26-835): as the sequence (Q9QUK6 26-835) above
mTLR4/mMD2 (wt / F126A), sequence (Q9JHF9 19-160 F126A): as the sequence (Q9JHF9 19-160) above, with F108A counted along it
mTLR4/mMD2 (Q339A / wt), sequence (Q9QUK6 26-835 Q339A): as the sequence (Q9QUK6 26-835) above, with Q314A counted along it
mTLR4/mMD2 (Q339A / wt), sequence (Q9JHF9 19-160): as the sequence (Q9JHF9 19-160) above

In the case of `CC(=O)N[C@H]1[C@H](O[C@H]2[C@H](O[C@H](C)C(=O)O)[C@@H](NC(C)=O)C(O)O[C@@H]2CO)O[C@H](CO)[C@@H](O)[C@@H]1O` (stereo partly drawn) [GM, N-acetylglucosamine-β−1,4-N-acetylmuramic acid], the “IRF signaling in RAW-Dual Tlr4-/- cells (in words)” value [1] is reported as “minimal activity”, the “Abundance in the mouse gut after intraperitoneal injection” value [2] is reported as “temporally increased its abundance in the mouse gut” and the “CD80/86 surface markers in cDC2 population of BMDCs (in words)” value [3] is reported as “upregulates CD80/86 surface marker expressions”. The “NF-κB signaling in RAW-Dual WT cells (in words)” value [4] was “dose-dependent activation of both NF-κB and IRF signaling”, the “Activity in HEK-Blue mTLR4 reporter cells under polymyxin B titration (in words)” value (mTLR4; GM 1 mM, polymyxin B 0, 0.1, 1, 10 kU) was “unaffected by polymyxin B titration” and the “TLR4 stimulation in HEK-Blue mTLR4 reporter cells (in words)” value (mTLR4; disaccharides 0.5 or 1 mM, GM-A and GM-AE 1 mM) was “stimulate TLR4”. For the same compound, the “NOD2 activation in HEK-Blue reporter cells (in words)” value (NOD2) was “unable to activate NOD1/2”, the “Effect of mutation mTLR4_K263 on NF-κB activity (in words)” value (mTLR4/mMD2 (K263A / wt)) was “abolished GM-triggered NF-κB activity” and the “Circulating cytokines and chemokines in mice, GM alone” value (WT mice sera) was “does not significantly alter circulating cytokines and chemokines in mice”. The “Cytokine and chemokine genes (Il12a/b, Il6, Il1a/b, Csf3, Ccl5, Cxcl1) by RNAseq, WT BMDMs” value (WT BMDMs [5]) was “significantly upregulated”, the “Effect of mutation mTLR4 Q339 on NF-κB activity (in words)” value (mTLR4/mMD2 (Q339A / wt)) was “abolished GM-triggered NF-κB activity” and the “Effect of mutation mMD-2_F126 on NF-κB activity (in words)” value (mTLR4/mMD2 (wt / F126A)) was “abrogated NF-κB activation”. For the same compound, the “IRF signaling in RAW-Dual WT cells (in words)” value [6] was “dose-dependent activation of both NF-κB and IRF signaling”, the “Cytokine and chemokine genes by RNAseq, Tlr4-/- BMDMs” value (Tlr4-/- BMDMs) was “fails to induce the expression of these genes” and the “Activation of HEK-Blue mTLR2 reporter cells (in words)” value (mTLR2) was “does not activate”. The “TNF-α induction in BMDMs after polymyxin B neutralization (in words)” value (WT BMDMs [7]) was “unaffected by polymyxin B neutralization”, the “DSS-induced colitis in Tlr4-/- mice: weight loss and colonic shortening” value (Tlr4-/- C57BL/6 J mice) was “failed to prevent weight loss and colonic shortening” and the “Cytoprotective responses in colitis Tlr4-/- mice” value (Tlr4-/- C57BL/6 J mice; RT-qPCR) was “No upregulation of cytoprotective responses”.
